# Experimental data gathered from unrelated publications.
# Lines come from different studies, so protocols differ.
# Target: Amine oxidase [flavin-containing] A (MAOA, Homo sapiens, UniProt P21397)
# Effect on: enzyme activity
# Mode: inhibitor
# Sequence (P21397 1-527, as in one of the studies): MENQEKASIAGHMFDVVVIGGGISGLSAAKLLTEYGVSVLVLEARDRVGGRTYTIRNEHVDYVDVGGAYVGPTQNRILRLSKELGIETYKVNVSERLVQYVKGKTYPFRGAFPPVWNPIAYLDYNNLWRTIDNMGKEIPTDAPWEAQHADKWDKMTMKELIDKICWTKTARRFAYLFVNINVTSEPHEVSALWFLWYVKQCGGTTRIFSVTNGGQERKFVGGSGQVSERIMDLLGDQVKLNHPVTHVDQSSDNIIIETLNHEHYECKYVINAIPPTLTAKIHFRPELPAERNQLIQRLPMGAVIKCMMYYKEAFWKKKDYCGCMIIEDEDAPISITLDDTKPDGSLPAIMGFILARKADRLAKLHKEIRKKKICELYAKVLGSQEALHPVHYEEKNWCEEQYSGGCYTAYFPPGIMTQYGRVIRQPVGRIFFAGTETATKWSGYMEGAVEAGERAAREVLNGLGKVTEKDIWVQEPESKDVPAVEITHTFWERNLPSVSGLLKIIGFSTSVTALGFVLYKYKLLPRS
Compound,assay,setting,endpoint,result
C#CCOc1ccc(/C=C/C(=O)N2CCc3ccccc3C2)cc1OC,fluorescence,,IC50,64 µM
O=C(O)c1cc(O)c2c(c1)C(=O)c1cc(O)cc(O)c1C2=O,,,IC50,47.1 µM
CN1CCN(C(=O)CN[C@@H]2C[C@H]2c2ccc(OCc3ccccc3)cc2)CC1,luciferase,,IC50,0.51 µM
COC(=O)c1ccc(C(=O)OC)c(NC(=O)c2cc(Cl)ccc2O)c1,,,IC50,> 5 µM
O=c1c(O)c(-c2ccc(O)c(O)c2)oc2cc(O)ccc12,,,IC50,4.62 µM
O=C(Nc1ccc([N+](=O)[O-])cc1Cl)c1cc2ccccc2o1,,,IC50,0.293 µM
O=C1C[C@@H](c2ccc(O)cc2)Oc2cc(O)cc(O)c21,,,IC50,8.64 µM
COc1cc(/C=C/C(=O)N2CCc3ccccc3C2)ccc1OC1CCCCC1,fluorescence,,IC50,65.3 µM
c1cc2c(cc1C1CCCCC1)c1c3n2CCNC3CCC1 (centres unmarked),,pH 7.5,Ki,5.3 µM
COc1ccc(/C=C/C(=O)N2CCC(Cc3ccccc3)CC2)cc1OC,fluorescence,,IC50,66.1 µM
O=C1c2c(O)cc(O)cc2O[C@H](c2ccc(O)cc2)[C@H]1O,,,IC50,14.6 µM
